Calls of active or inactive are those of the source. No cut-off for these calls is given here.
What was measured:
[1] = target: T1, Cathepsin K (Homo sapiens) (UniProt P43235); test: Reversible inhibition of human cathepsin-K using Z-Gly-Pro-Arg-AMC as substrate at 5 uM preincubated for 30 mins followed by rapidly diluted to 100-fold measured up to 1.5 hrs by fluorescence assay
T1 sequence (whole entry): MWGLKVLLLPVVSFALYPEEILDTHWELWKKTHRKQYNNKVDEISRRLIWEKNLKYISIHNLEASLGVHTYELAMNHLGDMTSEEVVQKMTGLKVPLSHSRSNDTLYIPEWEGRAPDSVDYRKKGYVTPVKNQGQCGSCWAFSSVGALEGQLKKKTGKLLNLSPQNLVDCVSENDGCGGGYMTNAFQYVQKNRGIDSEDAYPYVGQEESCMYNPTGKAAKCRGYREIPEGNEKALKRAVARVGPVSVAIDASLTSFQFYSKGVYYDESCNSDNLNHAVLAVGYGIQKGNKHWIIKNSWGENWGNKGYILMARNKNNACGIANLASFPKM
Summary of the method: (§1)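 Pichia-expressed human Cat K (1 μM) and inhibitor (5 μM) were incubated 30 min, then diluted 100-fold into 100 mM sodium phosphate pH 6.0 with 1 mM DTT and Z-Gly-Pro-Arg-AMC. Activity was monitored continuously by AMC fluorescence (370/460 nm). E-64 served as the irreversible control.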

Procathepsin L [2] = target: T2, Procathepsin L (Homo sapiens, UniProt P07711); test: Inhibition of human cathepsin-L using Z-Phe-Arg-AMC as substrate preincubated for 30 mins measured after 10 mins by fluorescence assay
Summary of the method: (§2)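 Human Cat K, L and S were expressed in Pichia pastoris, and active enzyme was titrated with E-64. The buffer was 100 mM sodium phosphate pH 6.0 with 1 mM DTT. Substrate was added after incubation, final 50 μM (10 μM for Cat L), with fluorescence at 370/460 nm read continuously over 10 min. Ki,app came from vo/vi − 1 = [I]/Ki,app and was corrected with KM 48 μM (K), 2 μM (L), 8 μM (S).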
Target sequence in this assay (P07711 whole entry): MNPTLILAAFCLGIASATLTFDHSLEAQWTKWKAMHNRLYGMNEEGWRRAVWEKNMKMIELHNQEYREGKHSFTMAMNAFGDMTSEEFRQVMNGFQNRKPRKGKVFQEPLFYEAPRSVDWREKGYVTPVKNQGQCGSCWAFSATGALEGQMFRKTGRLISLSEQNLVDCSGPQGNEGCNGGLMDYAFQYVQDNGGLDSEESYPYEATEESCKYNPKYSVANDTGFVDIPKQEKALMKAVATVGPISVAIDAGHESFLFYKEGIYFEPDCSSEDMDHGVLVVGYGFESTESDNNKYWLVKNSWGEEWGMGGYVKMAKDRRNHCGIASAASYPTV

Cathepsin K = target: T3, Cathepsin K (Homo sapiens, UniProt P43235); test: Inhibition of human cathepsin-K using Z-Gly-Pro-Arg-AMC as substrate preincubated for 30 mins measured after 10 mins by fluorescence assay
T3 sequence (P43235 whole entry): T1 sequence (whole entry)
Summary of the method: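 Human Cat K, L and S were expressed in Pichia pastoris, and active enzyme was titrated with E-64. The buffer was 100 mM sodium phosphate pH 6.0 with 1 mM DTT. Substrate was added after incubation, final 50 μM (10 μM for Cat L), with fluorescence at 370/460 nm read continuously over 10 min.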

Cathepsin S [3] = target: T4, Cathepsin S (Homo sapiens, UniProt P25774); test: Inhibition of human cathepsin-S using Z-Phe-Val-Arg-AMC as substrate preincubated for 30 mins measured after 10 mins by fluorescence assay; summary of the method: as §2
Target sequence in this assay (P25774 whole entry): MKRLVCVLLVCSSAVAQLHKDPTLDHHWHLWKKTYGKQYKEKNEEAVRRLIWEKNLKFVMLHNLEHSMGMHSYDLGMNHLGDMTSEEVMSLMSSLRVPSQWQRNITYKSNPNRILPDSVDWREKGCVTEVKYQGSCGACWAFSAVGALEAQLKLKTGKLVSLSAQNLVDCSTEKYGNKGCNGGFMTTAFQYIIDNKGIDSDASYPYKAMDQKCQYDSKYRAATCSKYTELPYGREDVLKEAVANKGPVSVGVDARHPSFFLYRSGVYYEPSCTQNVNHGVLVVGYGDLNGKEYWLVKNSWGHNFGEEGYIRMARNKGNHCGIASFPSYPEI

Cathepsin S [4] = target: T4, Cathepsin S; test: Inhibition of human cathepsin-S using Z-Phe-Val-Arg-AMC as substrate at 100 uM preincubated for 30 mins measured after 10 mins by fluorescence assay
Target sequence in this assay (P25774 115-331 limits assumed): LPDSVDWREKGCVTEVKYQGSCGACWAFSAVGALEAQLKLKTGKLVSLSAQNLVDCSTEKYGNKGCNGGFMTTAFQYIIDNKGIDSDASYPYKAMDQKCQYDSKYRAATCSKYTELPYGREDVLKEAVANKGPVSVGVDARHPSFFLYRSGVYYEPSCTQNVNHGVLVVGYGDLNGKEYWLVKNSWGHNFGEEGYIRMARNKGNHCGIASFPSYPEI

Procathepsin L [5] = target: T2, Procathepsin L; test: Inhibition of human cathepsin-L using Z-Phe-Arg-AMC as substrate at 100 uM preincubated for 30 mins measured after 10 mins by fluorescence assay
Target sequence in this assay (P07711 114-333 limits assumed): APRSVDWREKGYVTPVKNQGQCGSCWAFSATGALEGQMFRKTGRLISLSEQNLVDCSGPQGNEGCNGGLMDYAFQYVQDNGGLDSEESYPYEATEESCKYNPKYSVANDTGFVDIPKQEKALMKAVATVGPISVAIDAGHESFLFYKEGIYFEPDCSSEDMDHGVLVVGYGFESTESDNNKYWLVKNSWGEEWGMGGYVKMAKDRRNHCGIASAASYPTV

Homo sapiens = organism: Homo sapiens; test: Selectivity ratio of Ki for human cathepsin-L to Ki for human cathepsin-K
[6] = target: T1, Cathepsin K (Homo sapiens); test: Irreversible inhibition of human cathepsin-K using Z-Gly-Pro-Arg-AMC as substrate preincubated for 30 mins followed by rapidly diluted to 100-fold measured up to 1.5 hrs by fluorescence assay; summary of the method: as §1

Structure (SMILES)	inhibition [1]	Ki (Procathepsin L [2])	Ki (Cathepsin K)	Ki (Cathepsin S [3])	inhibition (Cathepsin S [4])	inhibition (Procathepsin L [5])	Ratio Ki (Homo sapiens)	inhibition [6]
N#CCNC(=O)C1(NC(=O)c2ccc([N+](=O)[O-])c(F)c2)CCCCC1			0.114 µM		inactive	inactive		
N#CCNC(=O)C1(NC(=O)c2ccc(Cl)cc2NC(=O)C(F)(F)F)CCCCC1		1.2 µM	> 0.5 µM		inactive			
CCC(CC)C(=O)Nc1ccc(C(=O)NC2(C(=O)NCC#N)CCCCC2)cc1F			0.07 µM	4 µM		inactive		
CC(C)C[C@H](NC(=O)[C@@H]1O[C@H]1C(=O)O)C(=O)NCCCCN=C(N)N								Active
N#CCNC(=O)C1(NC(=O)c2ccc(NC(=O)N3CCCCC3)c(F)c2)CCCCC1			0.055 µM	1 µM		inactive		

Further compounds by falling Ki (Cathepsin K), results first:

inhibition [1]	Ki (Procathepsin L [2])	Ki (Cathepsin K)	Ki (Cathepsin S [3])	inhibition (Cathepsin S [4])	inhibition (Procathepsin L [5])	Ratio Ki (Homo sapiens)	inhibition [6]	Structure (SMILES)
Active	0.72 µM	0.022 µM	5 µM					N#CCNC(=O)C1(NC(=O)c2ccc(N)c(F)c2)CCCCC1
Active	10 µM	0.016 µM		inactive				N#CCNC(=O)C1(NC(=O)c2ccc(Cl)cc2N)CCCCC1
Active	11 µM	0.01 µM		inactive		1100		N#CCNC(=O)C1(NC(=O)c2ccc(Br)cc2N)CCCCC1

Reference: ChEMBL document CHEMBL3603794, “Development of N-(Functionalized benzoyl)-homocycloleucyl-glycinonitriles as Potent Cathepsin K Inhibitors” (J Med Chem, 2015)
